These results are taken from ChEMBL document CHEMBL2380222, “Arylsulfonamide pyrimidines as VLA-4 antagonists” (Bioorg Med Chem Lett, 2013).

Data set [1] can be described thus: Oral bioavailability in Sprague-Dawley rat. The format is ADME, organism-based. To be noted: in vivo.
Data set [2] can be described thus: Inhibition of VLA-4 (unknown origin) binding to VCAM-1 in human Jurkat TM cells after 30 mins by fibronectin mediated cell adhesion assay. The format is cell-based. In outline: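 Calcein-labelled Jurkat TM cells (10^5/well) in Hepes 20 mM, NaCl 140 mM, CaCl2 1 mM, MgCl2 1 mM, 0.3% BSA with activating anti-α4 TS2/16. Cells were preincubated 30 min on wet ice with anti-α5 (5 µg/ml) and a compound dose–response, then bound 35 min at 37 °C, 5% CO2 to human plasma fibronectin-coated wells. Wells were washed 3× and read by fluorescence to give IC50.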

A short description of data set [3]: AUC in po dosed Sprague-Dawley rat. To be noted: plasma. The format is ADME, organism-based.
Data set [4] is described as follows: AUC in iv dosed Sprague-Dawley rat. The conditions noted are these: plasma. In kind it is ADME, organism-based.
The nature of data set [5]: Plasma concentration in po dosed Sprague-Dawley rat after 12 hrs. The format is ADME, organism-based.
Data set [6] can be described thus: Plasma concentration in po dosed Sprague-Dawley rat after 6 hrs. The format is ADME, organism-based.

What is called bioavailability is dose-corrected exposure relative to a reference, in per cent. Low readings indicate little systemic uptake, high ones much systemic uptake. By IC50 is commonly meant the midpoint of a concentration-inhibition curve. A lower IC50 goes with inhibition by little substance. For orientation: AUC means the area under the concentration-time curve, a measure of exposure. Higher therefore signals more exposure.

`CCN(CC)c1ncc(N(CC)S(=O)(=O)c2ccc(F)cc2)c(N[C@@H](Cc2ccc(OC(=O)N(C)C)cc2)C(=O)O)n1` yielded a bioavailability in data set [1] of 44%. The compound further came in with an IC50 in data set [2] of 1 nM. Moreover, the area under the curve (AUC) amounted to 14000 ng·h/mL in data set [3] and 32000 ng·h/mL in data set [4]. In addition, in data set [5], the concentration at 12 h amounted to 60 ng/mL.
The compound `CCN(CC)c1ncc(N(C)S(=O)(=O)c2ccc(C)cc2)c(N[C@@H](Cc2ccc(OC(=O)N3CCCC3)cc2)C(=O)O)n1` yielded a bioavailability in data set [1] of 43%. In addition, the 50% inhibitory concentration (IC50) in data set [2] was determined as 6 nM. Also, the area under the curve (AUC) in data set [3] was 74000 ng·h/mL; in data set [4], 173000 ng·h/mL. Also, the concentration at 12 h in data set [5] was 450 ng/mL.
The compound `C#CCN(c1cnc(N(CC)CC)nc1N[C@@H](Cc1ccc(OC(=O)N2CCCC2)cc1)C(=O)O)S(=O)(=O)c1ccc(F)cc1F` registered a bioavailability in data set [1] of 33%. This compound came in with an IC50 in data set [2] of 13 nM. Besides, the area under the curve (AUC) is 42000 ng·h/mL in data set [3] and 126000 ng·h/mL in data set [4]. The compound further had a concentration at 12 h in data set [5] of 120 ng/mL.
As to `CCN(CC)c1ncc(N(CC)S(=O)(=O)c2ccc(F)cc2)c(N[C@@H](Cc2ccc(OC(=O)N3CCC3)cc2)C(=O)O)n1`, the bioavailability in data set [1] was 16%. The IC50 in data set [2] was determined as 2 nM. Moreover, the AUC in data set [3] worked out at 6000 ng·h/mL; in data set [4], 34000 ng·h/mL. The compound also yielded a concentration at 12 h in data set [5] of 10 ng/mL.
For the compound `CCN(CC)c1ncc(N(C)S(=O)(=O)c2ccc(Cl)cc2)c(N[C@@H](Cc2ccc(OC(=O)N(C)C)cc2)C(=O)O)n1`, in data set [1], the bioavailability is 73%. For the same compound, the half-inhibitory concentration (IC50) in data set [2] was 3 nM. Further, the area under the curve (AUC) came out at 23000 ng·h/mL in data set [3] and 32000 ng·h/mL in data set [4]. In data set [5], this compound displayed a concentration at 12 h of 130 ng/mL.
On to `CCN(CC)c1ncc(N(C)S(=O)(=O)c2ccc(Cl)cc2)c(N[C@@H](Cc2ccc(OC(=O)N3CCCC3)cc2)C(=O)O)n1`, for which the bioavailability in data set [1] was 33%. The same compound came in with an IC50 in data set [2] of 19 nM. The AUC in data set [3] came to 51000 ng·h/mL; in data set [4], 153000 ng·h/mL. For the same compound, the concentration at 12 h in data set [5] stood at 330 ng/mL.
In turn, `CCN(CC)c1ncc(N(CC)S(=O)(=O)c2ccc(F)cc2)c(N[C@@H](Cc2ccc(OC(=O)N3CCCC3)cc2)C(=O)O)n1` gave a bioavailability in data set [1] of 46%. In data set [2], this compound registered a 50% inhibitory concentration (IC50) of 1 nM. In addition, the results for the area under the curve (AUC) in data set [3] and in data set [4] were 51000 ng·h/mL and 111000 ng·h/mL, respectively. The compound also registered a concentration at 12 h in data set [5] of 180 ng/mL.
`CCN(CC)c1ncc(N(CC)S(=O)(=O)c2ccc(Cl)cc2)c(N[C@@H](Cc2ccc(OC(=O)N(C)C)cc2)C(=O)O)n1`: in data set [1], the bioavailability was found to be 33%. Also, in data set [2], the concentration for half-maximal inhibition (IC50) is 7 nM. The exposure (AUC) was found to be 5100 ng·h/mL in data set [3] and 17000 ng·h/mL in data set [4]. Besides, in data set [5], the concentration at 12 h is 12 ng/mL.
For the compound `CCN(CC)c1ncc(N(C)S(=O)(=O)c2ccc(C)cc2)c(N[C@@H](Cc2ccc(OC(=O)N(C)C)cc2)C(=O)O)n1`, the bioavailability in data set [1] came to 15%. This compound also gave a concentration at 6 h in data set [6] of 100 ng/mL. The compound also yielded a concentration for half-maximal inhibition (IC50) in data set [2] of 2 nM. Besides, the AUC was determined as 6000 ng·h/mL in data set [3] and 41000 ng·h/mL in data set [4].
In data set [1], `CCN(CC)c1ncc(N(C)S(=O)(=O)c2ccc(F)cc2F)c(N[C@@H](Cc2ccc(OC(=O)N3CCCC3)cc2)C(=O)O)n1` showed a bioavailability of 17%. In data set [2], the concentration for half-maximal inhibition (IC50) was determined as 8 nM. Also, the figures for the exposure (AUC) in data set [3] and in data set [4] were 16000 ng·h/mL and 90000 ng·h/mL, respectively. This compound showed a concentration at 12 h in data set [5] of 100 ng/mL.
The compound `CCN(CC)c1ncc(N(CC)S(=O)(=O)c2ccc(F)cc2F)c(N[C@@H](Cc2ccc(OC(=O)N3CCCC3)cc2)C(=O)O)n1` had a bioavailability in data set [1] of 34%. In addition, in data set [2], the half-inhibitory concentration (IC50) turned out to be 9 nM. In addition, the values for the AUC in data set [3] and in data set [4] were 28000 ng·h/mL and 83000 ng·h/mL, respectively. The concentration at 12 h in data set [5] came to 50 ng/mL.
The like results for `CCN(CC)c1ncc(N(CC)S(=O)(=O)c2ccc(F)c(F)c2)c(N[C@@H](Cc2ccc(OC(=O)N(C)C)cc2)C(=O)O)n1` were, in that order, 24%, 4 nM, 4200 ng·h/mL, 17000 ng·h/mL and 8 ng/mL.
For `CN(C)C(=O)Oc1ccc(C[C@H](NC(=O)[C@H]2N(S(=O)(=O)c3cnn(C)c3)CSC2(C)C)C(=O)O)cc1`, in data set [2], the IC50 is 2 nM. That is a single-digit nanomolar value.
Compound `CCN(CC)c1ncc(N(C(C)C)S(=O)(=O)c2ccc(Cl)cc2)c(N[C@@H](Cc2ccc(OC(=O)N(C)C)cc2)C(=O)O)n1` returned an IC50 in data set [2] of 4 nM.
Turning to `Cc1ccc(S(=O)(=O)N(C)c2cncnc2N[C@@H](Cc2ccc(OC(=O)N(C)C)cc2)C(=O)O)cc1`, the IC50 in data set [2] amounted to 2 nM.
On the same count and under the same terms, to `CCN(CC)c1ncc(N(C(C)C)S(=O)(=O)c2ccc(F)c(F)c2)c(N[C@@H](Cc2ccc(OC(=O)N(C)C)cc2)C(=O)O)n1` belongs 7 nM.
`CCN(CC)c1ncc(N(CC)S(=O)(=O)c2ccc(Cl)cc2)c(N[C@@H](Cc2ccc(OC(=O)N3CCCC3)cc2)C(=O)O)n1` returned a bioavailability in data set [1] of 31%. Further, in data set [2], the IC50 came out at 17 nM. The AUC in data set [3] turned out to be 34000 ng·h/mL; in data set [4], 110000 ng·h/mL. Further, the concentration at 12 h in data set [5] amounted to 100 ng/mL.
In data set [2], `CCN(CC)c1ncc(N(C(C)C)S(=O)(=O)c2ccc(F)cc2)c(N[C@@H](Cc2ccc(OC(=O)N(C)C)cc2)C(=O)O)n1` had a 50% inhibitory concentration (IC50) of 5 nM. That is a single-digit nanomolar value.
